From paper PMC7548052 (Molecular Diversity, 2020)

Columns and labels:
Assay type in all cases: cell-based
[1] = test system: H460; test: Anticancer screening, MTT assay, 72 h; conditions: Homo sapiens
How it was run: (§1)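 Monolayer cultures were kept at 37 °C, 5% CO2 and plated on day 0 at 3 × 10^4 cells/mL (HCT 116, H460) or 5 × 10^4 cells/mL (MCF-7). Test agents were added in ten-fold dilutions (10−8 to 10−4 M) and incubated 72 h. Growth was read by MTT at 570 nm. GI50 is the concentration giving 50% inhibition. Two independent experiments were run, points at least in triplicate.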

[2] = test system: HCT 116; test: Anticancer screening, MTT assay, 72 h; conditions: Homo sapiens
How it was run: as §1

[3] = test system: MCF-7; test: Anticancer screening, MTT assay, 72 h; conditions: Homo sapiens, MCF7, 72 h
How it was run: as §1

[4] = test system: DND-41; test: Anticancer screening, MTS cell proliferation assay, 72 h; conditions: Homo sapiens
How it was run: (§2)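 HL-60, K-562, Z-138 and DND-41 suspension cells were seeded at 2500–6000 cells/well directly into wells already containing test compound at seven concentrations (100 to 6.4 × 10−3 µM). After 72 h, MTS reagent was added and absorbance read at 490 nm. GI50 is the concentration giving 50% growth inhibition. Two independent experiments were run, each point at least in triplicate.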

[5] = test system: Z-138; test: as above; conditions: Homo sapiens
How it was run: as §2

[6] = test system: K-562; test: as above; conditions: Homo sapiens
How it was run: as §2

[7] = test system: Capan-1; test: Anticancer screening, MTS cell proliferation assay, 72 h; conditions: Homo sapiens
How it was run: (§3)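 Human solid-tumour lines were grown as monolayers in supplier-recommended media at 37 °C, 5% CO2. LN-229 was seeded at 375 and Capan-1 at 250 cells/well and incubated overnight. Cells were then exposed for 72 h to seven concentrations (100 to 6.4 × 10−3 µM). MTS reagent was added and absorbance read at 490 nm. Two independent experiments were run, each point at least in triplicate.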

[8] = test system: HL-60; test: Anticancer screening, MTS cell proliferation assay, 72 h; conditions: Homo sapiens
How it was run: as §2

[9] = test system: LN-229; test: Anticancer screening, MTS cell proliferation assay, 72 h; conditions: Homo sapiens
How it was run: as §3

Row | SMILES | GI50 ([1]; NCI-H460, 72 h) [µM] | GI50 ([2]; HCT-116, 72 h) [µM] | GI50 [3] [µM] | GI50 ([4]; DND41, 72 h) [µM] | GI50 ([5]; Z-138, 72 h) [µM] | GI50 ([6]; K562, 72 h) [µM] | GI50 ([7]; CAPAN-1, 72 h) [µM] | GI50 ([8]; HL-60, 72 h) [µM] | GI50 ([9]; LN-229, 72 h) [µM] | GI50 ([1]; NCI-H460) [µM] | GI50 ([2]; HCT-116) [µM] | GI50 ([4]; DND41) [µM] | GI50 ([5]; Z-138) [µM] | GI50 ([6]; K562) [µM] | GI50 ([7]; CAPAN-1) [µM] | GI50 ([8]; HL-60) [µM] | GI50 ([9]; LN-229) [µM]
1 | COc1ccc2[nH]c(CCNC(=O)C=C(C)C(=O)NCCc3c[nH]c4ccc(OC)cc34)cc2c1 [Compound 14, N′-[2-(5-methoxy-1H-indol-2-yl)ethyl]-N-[2-(5-methoxy-1H-indol-3-yl)ethyl]-2-methylbut-2-enediamide] | 23 ± 1 | 13 ± 0.2 | 11 ± 0.3 |  |  |  |  |  |  |  |  |  |  |  |  |  | 
2 | C=C(CC(=O)OC)C(=O)NCCc1c[nH]c2ccc(OC)cc12 [Compound 10, Methyl 3-{[2-(5-methoxy-1H-indol-3-yl)ethyl]carbamoyl}but-3-enoate] | 11 ± 1 | 3 ± 1 | 2 ± 1.2 | 18.9 ± 4.2 | 2.6 ± 0.3 | 16.5 ± 1 | 2.4 ± 0.9 | 4.9 ± 0.8 | 6.5 ± 1.2 |  |  |  |  |  |  |  | 
3 | CCN(CC)CCCC(C)Nc1ccnc2cc(Cl)ccc12 (stereo not shown) [CQ, chloroquine diphosphate, reference compound] | 13 ± 0.8 | 16 ± 3 | 6 ± 1.8 | 53.7 ± 6.9 | 13.6 ± 0.6 | 45 ± 0.7 | 14.9 ± 1.5 | 13 ± 0.2 | 22 ± 2.8 |  |  |  |  |  |  |  | 
4 | CC(=CC(=O)NCCCCNc1cc(C(F)(F)F)nc2c(C(F)(F)F)cccc12)C(=O)NCCCCNc1cc(C(F)(F)F)nc2c(C(F)(F)F)cccc12 [Compound 15, N,N′-bis(4-{[2,8-bis(trifluoromethyl)quinolin-4-yl]amino}butyl)-2-methylbut-2-enediamide] | 3 ± 1 | 2.4 ± 0.4 | 0.7 ± 0.2 | 7.9 ± 4.4 | 6.9 ± 1.3 | 8.6 ± 0.3 | 2.3 ± 0.3 | 2.6 ± 0.2 | 2.4 ± 0.8 |  |  |  |  |  |  |  | 
5 | C=C(CC(=O)OC)C(=O)NCCCCNc1ccnc2cc(Cl)ccc12 [Compound 12, Methyl 3-({4-[(7-chloroquinolin-4-yl)amino]butyl}carbamoyl)but-3-enoate] | 2 ± 0.9 | 2 ± 0.05 | 0.8 ± 0.3 | 3.1 ± 0.1 | 1.9 ± 0.1 | 8.1 ± 0.4 | 1.3 ± 0.4 | 1.9 | 1.1 ± 0.1 |  |  |  |  |  |  |  | 
6 | C=C(CC(=O)OC)C(=O)NCc1cccnc1 [Compound 8, Methyl 3-{[(pyridin-3-yl)methyl]carbamoyl}but-3-enoate] | 16 ± 2 | 3 ± 1 | 6 ± 1 | 16.3 ± 0.1 | 10.2 ± 0.3 | 53.3 ± 2.7 | 9.1 ± 0.7 | 11 ± 0.3 | 8.4 ± 0.1 |  |  |  |  |  |  |  | 
7 | C=C(CC(=O)OC)C(=O)NCCCC(C)Nc1cc(OC)cc2cccnc12 (stereo not shown) [Compound 11, Methyl 3-({4-[(6-methoxyquinolin-8-yl)amino]pentyl}carbamoyl)but-3-enoate] | 4 ± 0.5 | 2.5 ± 0.07 | 4 ± 1 | 18.1 ± 1.1 | 11 ± 0.2 | 28.1 ± 7.1 | 5.4 ± 3.3 | 11.1 ± 0.6 | 4.3 ± 2.2 |  |  |  |  |  |  |  | 
8 | CN[C@@H]1C[C@H]2O[C@@](C)([C@@H]1OC)n1c3ccccc3c3c4c(c5c6ccccc6n2c5c31)C(=O)NC4 [STS, staurosporine, reference compound] |  |  |  |  |  |  |  |  |  | 0.048 ± 0.0023 | 0.023 ± 0.0114 | 0.0161 ± 0.0105 | 0.0261 ± 0.0139 | 0.0337 ± 0.0036 | 0.0323 ± 0.0032 | 0.0312 ± 0.0123 | 0.0634 ± 0.0223
9 | C=C(CC(=O)OC)C(=O)Nc1ccc(F)cc1 [Compound 2, Methyl 3-[(4-fluorophenyl)carbamoyl]but-3-enoate] | 15 ± 1 | 4 ± 1 | 2 ± 0.1 | 15.7 | 8.4 ± 0.5 | 15.9 ± 1 | 2.8 ± 0.6 | 9.3 ± 0.5 | 8 ± 0.6 |  |  |  |  |  |  |  | 
10 | C=C(CC(=O)OC)C(=O)Nc1cccnc1 [Compound 6, Methyl 3-[(pyridin-3-yl)carbamoyl]but-3-enoate] | 18 ± 1 | 12 ± 2 | 3 ± 1 | 26.3 ± 6.6 | 10.9 | 49.9 ± 2.2 | 8.9 ± 0.1 | 13.1 ± 1 | 10.2 ± 1 |  |  |  |  |  |  |  | 
11 | C=C(CC(=O)OC)C(=O)Nc1ccc(C(F)(F)F)cc1 [Compound 4, Methyl 3-{[4-(trifluoromethyl)phenyl]carbamoyl}but-3-enoate] | 11 ± 3 | 3 ± 1 | 1 ± 0.3 | 16.1 ± 0.4 | 8.2 ± 0.4 | 31.3 ± 3 | 5.3 ± 0.5 | 8 ± 0.8 | 7.7 ± 0.2 |  |  |  |  |  |  |  | 
12 | C=C(CC(=O)OC)C(=O)NCCc1cccnc1 [Compound 9, Methyl 3-{[2-(pyridin-3-yl)ethyl]carbamoyl}but-3-enoate] | 15 ± 1 | 4 ± 1 | 2 ± 1 | 18.5 ± 2.4 | 5.6 ± 1.6 | 34.5 ± 8.7 | 5.9 ± 0.2 | 9.6 ± 0.6 | 6.2 ± 0.8 |  |  |  |  |  |  |  | 
13 | C=C(CC(=O)OC)C(=O)Nc1cccc(C(F)(F)F)c1 [Compound 3, Methyl 3-{[3-(trifluoromethyl)phenyl]carbamoyl}but-3-enoate] | 9 ± 2 | 3 ± 1 | 2 ± 0.4 | 21.2 ± 4 | 5.4 ± 0.1 | 13.9 ± 0.6 | 1.9 ± 0.3 | 3.7 ± 0.1 | 4.4 ± 0.1 |  |  |  |  |  |  |  | 
14 | C=C(CC(=O)OC)C(=O)Nc1cncc(F)c1 [Compound 7, Methyl 3-[(5-fluoropyridin-3-yl)carbamoyl]but-3-enoate] | 16 ± 2 | 7 ± 2 | 3 ± 1.1 | 21 ± 2.2 | 9 ± 0.2 | 43.4 | 6.8 ± 1.7 | 10.6 ± 0.7 | 8.1 ± 0.3 |  |  |  |  |  |  |  | 
15 | C=C(CC(=O)OC)C(=O)Nc1cc(OC)cc2cccnc12 [Compound 5, Methyl 3-[(6-methoxyquinolin-8-yl)carbamoyl]but-3-enoate] | 8 ± 2 | 12 ± 2 | 10 ± 2.5 | 25.5 ± 9.4 | 6.1 ± 0.3 | 31 ± 3.9 | 6.3 ± 2.3 | 10.1 ± 0.1 | 6.2 ± 0.4 |  |  |  |  |  |  |  | 
16 | CC(=O)O[C@@]12CO[C@@H]1C[C@H](O)[C@@]1(C)C(=O)[C@H](O)C3=C(C)[C@@H](OC(=O)[C@H](O)[C@@H](NC(=O)OC(C)(C)C)c4ccccc4)C[C@@](O)([C@@H](OC(=O)c4ccccc4)[C@H]21)C3(C)C [DTX, docetaxel, reference compound] |  |  |  |  |  |  |  |  |  | 0.0058 ± 0.0038 | 0.0045 ± 0.0044 | 0.002 ± 0.0012 | 0.0014 ± 0.0009 | 0.0096 ± 0.0033 | 0.0045 ± 0.002 | 0.0104 ± 0.0024 | 0.0035 ± 0.0012
